Test results from PubChem BioAssay AID449754 (Broad Institute, 2010).
Inconclusive results are not listed. Calls of active or inactive are those of the source.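 The calls were made as follows: active = compounds whose fitted caspase activation AC50 is no more than tenfold above the top tested dose; inconclusive = flat fit with 30 to 70% activity, or a failed fit; inactive = the rest.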

Test system: MEF Bax/Bak KO A1-BIM, caspase-Glo luminescence, 3 h
Experiment: caspase activation in Bax/Bak-deficient MEFs, dose response, counter-screen for A1 inhibitor project, cell-based, Bax-Bak knockout MEF, A1-2A-BIM, luminescence (AID 449754);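 also: counterscreen where caspase activation signals off-target toxicity not A1 inhibition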
In short: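 Material: A1-2A-BIM MEFs lacking Bax and Bak / Buffer or medium: RPMI-1640, 10% FBS / Compound: 100 nL pinned compound per well / Timing: 3 h compound at 37 °C, 1 h detection at RT / Technique: CaspaseGlo luminescence, reagent diluted 1:1 in 50 mM HEPES / Read-out basis: caspase activity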

| SMILES | AC50 |
| --- | --- |
| CC(=O)OC(C)(C)/C=C/C(=O)C(C)(O)C1[C@H](O)C[C@@]2(C)C3CC=C4C(CC[C@@H](O)C4(C)C)[C@]3(CO)C(=O)C[C@]12C (stereo partly specified) | > 35 µM (inactive) |
| COc1cc(C(=O)Nc2cc3c(cc2N2CCCCC2)n(C)c(=O)n3C)cc(OC)c1OC | > 35 µM (inactive) |
| CC1CCc2c(sc3nc(C(C)(C)C)nc(N4CCN(C(=O)CCl)CC4)c23)C1 (stereo unspecified) | 12.3 µM |
| Cc1[nH]nc2nc(SCC(=O)NCCC3=CCCCC3)n(-c3ccc(Br)cc3)c(=N)c12 | 18.6 µM |
| CN(C)CCN(C(=O)/C=C/c1cccs1)c1nc2c(F)cc(F)cc2s1 | > 35 µM (inactive) |
| O=C1/C(=C/c2ccc(N3CCOCC3)o2)SC(=Nc2ccccc2)N1CCc1c[nH]c2ccccc12 | 6.82 µM |
| CCOc1ccc(N2C(=O)/C(=C\c3ccc(O)c(OC)c3)S(=O)(=O)C2c2cccc([N+](=O)[O-])c2)cc1 (stereo unspecified) | > 35 µM (inactive) |
| CC1CCN(Cc2c(C(=O)N/N=C/c3ccc(C(C)(C)C)cc3)nnn2-c2nonc2N)CC1 | > 35 µM (inactive) |
| COc1ccc(-c2ccc3c(c2)S(=O)(=O)c2cccc(C(=O)NC[C@@H]4CCCO4)c2C3=O)cc1OC | > 35 µM (inactive) |
| O=C(Nc1ccc([N+](=O)[O-])cc1)C(Cc1ccccc1)N1C(=O)c2cccc3cccc(c23)C1=O (stereo unspecified) | > 35 µM (inactive) |
| CCOC(=O)CSC1=N/C(=C/c2ccc(-n3cncn3)cc2)C(=O)N1C(C)=O | > 35 µM (inactive) |
| CN1C2CCC1/C(=C/c1ccccn1)C(=O)/C2=C\c1ccccn1 | > 35 µM (inactive) |
| O=c1c(Cl)c(Cl)cnn1Cc1ccccc1Cl | > 35 µM (inactive) |
| Cc1cccc(Nc2nc(N)c([N+](=O)[O-])c(N3CCCC(C)C3)n2)c1 (stereo unspecified) | > 35 µM (inactive) |
| CC(C)CC(NC(=O)c1ccc(Cl)cc1)C(=O)OCC(=O)c1ccc2c(c1)NC(=O)CO2 (stereo unspecified) | 6.3 µM |
| CCOc1cc(C(=O)CSc2nnc(CNc3ccc(Cl)cc3)o2)ccc1NC(=O)CC | 17.6 µM |

| SMILES | AC50 |
| --- | --- |
| CCOc1ccc(OCC(=O)N(CCC2=CCCCC2)c2c(N)n(Cc3ccccc3)c(=O)[nH]c2=O)cc1 | 18.8 µM |
| C=C1CCc2c([nH]c3ccc(OCC(C)C)cc23)C1=O | 16.6 µM |
| COc1ccc(S(=O)(=O)N2CC(O)CC2C(=O)OCC(=O)Nc2ccc(Cl)cn2)cc1 (stereo unspecified) | > 35 µM (inactive) |
| Cc1ccc(Sc2c([N+](=O)[O-])c(=O)n(C)c3ccccc23)cc1 | > 35 µM (inactive) |
| COc1cc(NC(=O)c2cccc(C)c2)ccc1NC(=O)c1cc2ccccc2o1 | > 35 µM (inactive) |
| CCCc1ccc(OCc2ccc(C(=O)N/N=C/c3cccc([N+](=O)[O-])c3)o2)c(OC)c1 | 26.3 µM |
| CCc1nnc(NC(=O)CSc2nc(-c3ccccc3)cc(-c3ccc(F)cc3)c2C#N)s1 | 35.8 µM |
| COC(=O)Cc1csc(/N=C/c2c(O)n(-c3cccc(C(F)(F)F)c3)c(=O)c3ccccc23)n1 | 28 µM |
| COc1cc(NC(=O)c2ccc(Cl)cc2Cl)ccc1-c1cc2ccccc2oc1=O | > 35 µM (inactive) |
| CCc1nn(-c2cc(Oc3cccc4ccccc34)nc(-c3ccccc3)n2)c(N)c1C#N | > 35 µM (inactive) |
| CCc1cc2c(=O)c(-c3cnn(-c4ccccc4)c3)c(C)oc2cc1OCC(=O)Nc1cccc(C)c1 | > 35 µM (inactive) |
| Cc1ccc(S(=O)(=O)N(C)Cc2ccc(C(=O)N/N=C/c3ccc(OC(F)F)cc3)cc2)cc1 | > 35 µM (inactive) |
| COc1cc(/C=C(/C#N)c2nc3ccccc3[nH]2)ccc1OCC(=O)Nc1ccccc1C(C)C | > 35 µM (inactive) |
| O=C(CCl)N=c1sccn1Cc1ccccc1Cl | > 35 µM (inactive) |
| N#Cc1c(C(F)(F)F)cc(-c2ccccc2)nc1SCC(=O)Nc1sc2c(c1C#N)CCC2 | > 35 µM (inactive) |
